# Reference: ChEMBL document CHEMBL1126688, “Interphenylene 7-oxabicyclo[2.2.1]heptane oxazoles. Highly potent, selective, and long-acting thromboxane A2 receptor antagonists” (J Med Chem, 1993)
# Organism: Homo sapiens
# Assay: Inhibitory activity against platelet aggregation, induced by U-46619 in human platelet rich plasma
# Type: functional
# Conditions: read-out: I50
# In short: (§1)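 Human platelet-rich plasma. Aggregation was induced by exogenous arachidonic acid or by the TxA2 mimetic U-46,619, each at a single fixed agonist level. I50 was taken as the antagonist concentration giving 50% inhibition of aggregation.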
row,SMILES,IC50 [nM]
1,O=C(O)CCc1ccccc1CC1C2CCC(O2)C1c1nc(C(=O)NCCc2ccccc2)co1 (stereo unspecified),30
2,O=C(O)CCc1ccccc1CC1C2CCC(O2)C1c1nc(C(=S)NCCCCC2CCCCC2)co1 (stereo unspecified),9
3,CCCNC(=O)c1coc(C2C3CCC(O3)C2Cc2ccccc2CCC(=O)O)n1 (stereo unspecified),53

# Organism: Homo sapiens
# Assay: Inhibitory activity against platelet aggregation, induced by arachidonic acid in human platelet rich plasma
# Type: functional
# Conditions: read-out: I50
# In short: as §1
row,IC50 [nM],SMILES
1,12,O=C(O)CCc1ccccc1CC1C2CCC(O2)C1c1nc(C(=O)Nc2ccccc2)co1 (stereo unspecified)
2,146,O=C(O)Cc1cccc(CCC2C3CCC(O3)C2c2nc(C(=O)NCCCCC3CCCCC3)co2)c1 (stereo unspecified)
3,64,CC(C)(CCCCNC(=O)c1coc(C2C3CCC(O3)C2Cc2ccccc2CCC(=O)O)n1)C(=O)O (stereo unspecified)
4,1540,O=C(NCCCCC1CCCCC1)c1coc(C2C3CCC(O3)C2Cc2ccccc2CCCO)n1 (stereo unspecified)
5,6,COc1ccc(NC(=O)c2coc(C3C4CCC(O4)C3Cc3ccccc3CCC(=O)O)n2)cc1 (stereo unspecified)
6,1580,O=C(O)Cc1ccccc1CCC1C2CCC(O2)C1c1nc(C(=O)NCCCCC2CCCCC2)co1 (stereo unspecified)
7,31000,O=C(O)CCc1ccccc1CC1C2CCC(O2)C1c1nc(CO)co1 (stereo unspecified)
8,110,O=C(O)c1cccc(CCC2C3CCC(O3)C2c2nc(C(=O)NCCCCC3CCCCC3)co2)c1 (stereo unspecified)
9,2,CS(=O)(=O)NC(=O)CCc1ccccc1CC1C2CCC(O2)C1c1nc(C(=O)NCCCCC2CCCCC2)co1 (stereo unspecified)
10,290,CCOC(=O)CCc1ccccc1CC1C2CCC(O2)C1c1nc(C(=O)NCCCCC2CCCCC2)co1 (stereo unspecified)
11,26,CS(=O)(=O)c1ccc(CCCCNC(=O)c2coc(C3C4CCC(O4)C3Cc3ccccc3CCC(=O)O)n2)cc1 (stereo unspecified)
12,1070,NC(=O)CCc1ccccc1CC1C2CCC(O2)C1c1nc(C(=O)NCCCCC2CCCCC2)co1 (stereo unspecified)
13,6,O=C(O)CCCc1ccccc1CC1C2CCC(O2)C1c1nc(C(=O)NCCCCC2CCCCC2)co1 (stereo unspecified)
14,2,O=C(O)CCc1ccccc1CC1C2CCC(O2)C1c1nc(C(=S)NCCCCC2CCCCC2)co1 (stereo unspecified)

# More lines, now with the values behind:
row,SMILES,IC50 [nM]
1,CSc1ccc(CCCCNC(=O)c2coc(C3C4CCC(O4)C3Cc3ccccc3CCC(=O)O)n2)cc1 (stereo unspecified),6
2,O=C(O)CCc1ccccc1CC1C2CCC(O2)C1c1nc(C(=O)NCCCCc2ccc(O)cc2)co1 (stereo unspecified),12
3,O=C(O)CCc1ccccc1CC1C2CCC(O2)C1c1nc(C(=O)Nc2ccc(Cl)cc2)co1 (stereo unspecified),6
4,CN(CCCCC1CCCCC1)C(=O)c1coc(C2C3CCC(O3)C2Cc2ccccc2CCC(=O)O)n1 (stereo unspecified),2
5,O=C(O)CCc1ccccc1CC1C2CCC(O2)C1c1nc(C(=O)NCCC2CCCCC2)co1 (stereo unspecified),2
6,O=C(O)CCc1ccccc1CC1C2CCC(O2)C1c1nc(C(=O)NCCc2ccccc2)co1 (stereo unspecified),9
7,CCCCCN(C)C(=O)c1coc(C2C3CCC(O3)C2Cc2ccccc2CCC(=O)O)n1 (stereo unspecified),9
8,CCCNC(=O)c1coc(C2C3CCC(O3)C2Cc2ccccc2CCC(=O)O)n1 (stereo unspecified),8

# Test system: Mus musculus
# Assay: In vivo duration of action required to prevent death in mice, after i.v. administration of U-46619 (2 mg/kg) at 0.2 mg/kg p.o.
# Conditions: po
row,SMILES,T50 [h]
1,O=C(O)CCc1ccccc1CC1C2CCC(O2)C1c1nc(C(=O)Nc2ccc(Cl)cc2)co1 (stereo unspecified),25.8
2,O=C(O)CCc1ccccc1CC1C2CCC(O2)C1c1nc(C(=O)NCCCCc2ccc(Cl)cc2)co1 (stereo unspecified),18.6
3,O=C(O)CCc1ccccc1CC1C2CCC(O2)C1c1nc(C(=O)NC2CCCCC2)co1 (stereo unspecified),8.3
4,O=C(O)CCc1ccccc1CC1C2CCC(O2)C1c1nc(C(=O)NCCC2CCCCC2)co1 (stereo unspecified),8.3
5,CNC(=O)c1coc(C2C3CCC(O3)C2Cc2ccccc2CCC(=O)O)n1 (stereo unspecified),7.5
6,O=C(O)CCc1ccccc1CC1C2CCC(O2)C1c1nc(C(=O)NCCc2ccccc2)co1 (stereo unspecified),4
7,CCCCCN(C)C(=O)c1coc(C2C3CCC(O3)C2Cc2ccccc2CCC(=O)O)n1 (stereo unspecified),11.3
8,CCCCCCCCCCNC(=O)c1coc(C2C3CCC(O3)C2Cc2ccccc2CCC(=O)O)n1 (stereo unspecified),4.3
9,CCCNC(=O)c1coc(C2C3CCC(O3)C2Cc2ccccc2CCC(=O)O)n1 (stereo unspecified),2.3

# Biological target: T1, Thromboxane A2 receptor (Homo sapiens, UniProt P21731)
# T1 sequence (P21731 whole entry): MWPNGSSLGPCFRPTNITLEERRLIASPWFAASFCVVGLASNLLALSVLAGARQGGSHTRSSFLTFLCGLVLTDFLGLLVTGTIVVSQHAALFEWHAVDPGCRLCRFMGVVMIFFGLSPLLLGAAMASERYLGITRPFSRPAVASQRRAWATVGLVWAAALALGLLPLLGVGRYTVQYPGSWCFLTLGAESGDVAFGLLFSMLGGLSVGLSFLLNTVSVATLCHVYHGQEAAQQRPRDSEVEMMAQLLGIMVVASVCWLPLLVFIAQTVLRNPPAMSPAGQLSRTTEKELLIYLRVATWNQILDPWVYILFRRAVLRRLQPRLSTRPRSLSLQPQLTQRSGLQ
# Assay: Inhibitory binding activity against TXA2 receptor in human platelet membrane, using [3H]-SQ 29548 as the radioligand
# Conditions: not given
# In short: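 Competition binding of [3H]-SQ 29,548 to TxA2 receptors in human platelet membranes, measured as inhibition of specific binding. Kd (inhibition constant) was calculated from each compound's I50 value. A slope factor is also reported.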
row,SMILES,Kd [nM]
1,O=C(O)Cc1cccc(CCC2C3CCC(O3)C2c2nc(C(=O)NCCCCC3CCCCC3)co2)c1 (stereo unspecified),16.3
2,O=C(NCCCCC1CCCCC1)c1coc(C2C3CCC(O3)C2Cc2ccccc2CCCO)n1 (stereo unspecified),112
3,O=C(O)c1cccc(CCC2C3CCC(O3)C2c2nc(C(=O)NCCCCC3CCCCC3)co2)c1 (stereo unspecified),18.4
4,CSc1ccc(CCCCNC(=O)c2coc(C3C4CCC(O4)C3Cc3ccccc3CCC(=O)O)n2)cc1 (stereo unspecified),2.9
5,O=C(O)CCc1ccccc1CC1C2CCC(O2)C1c1nc(C(=O)NCCCCc2ccc(O)cc2)co1 (stereo unspecified),0.5
6,CS(=O)(=O)NC(=O)CCc1ccccc1CC1C2CCC(O2)C1c1nc(C(=O)NCCCCC2CCCCC2)co1 (stereo unspecified),1.6
7,O=C(O)CCc1ccccc1CC1C2CCC(O2)C1c1nc(C(=O)NCCCCc2ccc(Cl)cc2)co1 (stereo unspecified),0.2
8,O=C(O)CCCc1ccccc1CC1C2CCC(O2)C1c1nc(C(=O)NCCCCC2CCCCC2)co1 (stereo unspecified),0.85
9,O=C(O)CCc1ccccc1CC1C2CCC(O2)C1c1nc(C(=O)NC2CCCCC2)co1 (stereo unspecified),4.5
10,O=C(O)CCc1ccccc1CC1C2CCC(O2)C1c1nc(C(=O)NCCC2CCCCC2)co1 (stereo unspecified),0.7
11,CNC(=O)c1coc(C2C3CCC(O3)C2Cc2ccccc2CCC(=O)O)n1 (stereo unspecified),45
12,O=C(O)CCc1ccccc1CC1C2CCC(O2)C1c1nc(C(=O)NCCc2ccccc2)co1 (stereo unspecified),0.7
13,O=C(O)CCc1ccccc1CC1C2CCC(O2)C1c1nc(C(=S)NCCCCC2CCCCC2)co1 (stereo unspecified),10.6
14,CCCCCN(C)C(=O)c1coc(C2C3CCC(O3)C2Cc2ccccc2CCC(=O)O)n1 (stereo unspecified),11
15,CCCCCCCCCCNC(=O)c1coc(C2C3CCC(O3)C2Cc2ccccc2CCC(=O)O)n1 (stereo unspecified),5.8
16,CCCNC(=O)c1coc(C2C3CCC(O3)C2Cc2ccccc2CCC(=O)O)n1 (stereo unspecified),10

# Test system: not listed separately
# Assay: Partition coefficient (logP)
# Type: physicochemical
# Conditions: octanol/water
# In short: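 log P came from reversed-phase TLC Rm values on C18 plates. Eluent was acetone in 0.5 M aqueous KBr, buffered with 0.25 N triethylammonium phosphate to pH 7.3. Values were converted with a calibration curve built from shake-flask partition coefficients (pH 7.0) of seven oxabicycloheptane compounds spanning a range of lipophilicities.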
row,SMILES,logP
1,O=C(O)CCc1ccccc1CC1C2CCC(O2)C1c1nc(C(=O)Nc2ccccc2)co1 (stereo unspecified),1.19
2,CC(C)(CCCCNC(=O)c1coc(C2C3CCC(O3)C2Cc2ccccc2CCC(=O)O)n1)C(=O)O (stereo unspecified),0.5
3,COc1ccc(NC(=O)c2coc(C3C4CCC(O4)C3Cc3ccccc3CCC(=O)O)n2)cc1 (stereo unspecified),0.95
4,CSc1ccc(CCCCNC(=O)c2coc(C3C4CCC(O4)C3Cc3ccccc3CCC(=O)O)n2)cc1 (stereo unspecified),1.66
5,O=C(O)CCc1ccccc1CC1C2CCC(O2)C1c1nc(C(=O)NCCCCc2ccc(O)cc2)co1 (stereo unspecified),1.49
6,O=C(O)CCc1ccccc1CC1C2CCC(O2)C1c1nc(C(=O)Nc2ccc(Cl)cc2)co1 (stereo unspecified),2.52
7,O=C(O)CCc1ccccc1CC1C2CCC(O2)C1c1nc(C(=O)NCCCCc2ccc(Cl)cc2)co1 (stereo unspecified),3.52
8,CS(=O)(=O)c1ccc(CCCCNC(=O)c2coc(C3C4CCC(O4)C3Cc3ccccc3CCC(=O)O)n2)cc1 (stereo unspecified),0.32
9,CN(CCCCC1CCCCC1)C(=O)c1coc(C2C3CCC(O3)C2Cc2ccccc2CCC(=O)O)n1 (stereo unspecified),3.89
10,O=C(O)CCc1ccccc1CC1C2CCC(O2)C1c1nc(C(=O)NC2CCCCC2)co1 (stereo unspecified),0.89
11,O=C(O)CCc1ccccc1CC1C2CCC(O2)C1c1nc(C(=O)NCCC2CCCCC2)co1 (stereo unspecified),1.03
12,CNC(=O)c1coc(C2C3CCC(O3)C2Cc2ccccc2CCC(=O)O)n1 (stereo unspecified),-0.11
13,O=C(O)CCc1ccccc1CC1C2CCC(O2)C1c1nc(C(=O)NCCc2ccccc2)co1 (stereo unspecified),0.98
14,CCCCCN(C)C(=O)c1coc(C2C3CCC(O3)C2Cc2ccccc2CCC(=O)O)n1 (stereo unspecified),1
15,CCCCCCCCCCNC(=O)c1coc(C2C3CCC(O3)C2Cc2ccccc2CCC(=O)O)n1 (stereo unspecified),3.86
16,CCCNC(=O)c1coc(C2C3CCC(O3)C2Cc2ccccc2CCC(=O)O)n1 (stereo unspecified),0.4
